Laboratory results taken from ChEMBL document CHEMBL4011632, “Design, Synthesis, and Evaluation of Thiazolidine-2,4-dione Derivatives as a Novel Class of Glutaminase Inhibitors” (J Med Chem, 2017).
Active and inactive are the calls of the source. The rule behind the calls is not given here.

Key:
[1] = AUC (0 to infinity) in Sprague-Dawley rat at 2 mg/kg, iv by HPLC-MS analysis; type: ADME, organism-based; set-up: dose 2 mg/kg, route intravenous, time infinity; settings: in vivo
In short: (§1)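 Male rats (330−380 g, 9−10 weeks old), jugular-vein cannulated 1 day before dosing, n = 3. Dosed iv in DMA/PEG400 (20%/80%, v/v) or po in 1% CMC/0.5% Tween-80. Blood (100 μL) drawn at 0, 2 min, 5 min (iv only), 15 and 30 min, and 1, 2, 4, 6, 8 and 24 h. Plasma measured by LC-MS/MS; parameters from noncompartmental analysis.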

[2] = Volume of distribution at steady state in Sprague-Dawley rat at 2 mg/kg, iv by HPLC-MS analysis; type: ADME, organism-based; settings: in vivo, read-out: Vdss
In short: (§2)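 Male rats (330−380 g, 9−10 weeks old), quarantined 1 week, jugular-vein cannula implanted 1 day before dosing; n = 3. Single iv dose in DMA/PEG400 (20%/80%, v/v). Blood (100 μL) was drawn via cannula at 0, 2, 5, 15, 30 min and 1, 2, 4, 6, 8, 24 h and kept on ice. Plasma was analysed by HPLC−MS/MS. Vss came from noncompartmental analysis.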

[3] = tested on: Mus musculus; assay: Toxicity in BALB/CAnN.Cg-Foxn1nu/CrlNarl mouse xenografted with human Aspc-1 cells assessed as overt toxicity at 25 to 50 mg/kg, ip once daily administered for 5 days followed by 2 days without dosing for 68 days; type: organism-based, BALB/C; settings: in vivo
[4] = tested on: ASPC1; assay: Antitumor activity against human Aspc-1 cells xenografted in Balb/cAnN.Cg-Foxn1nu/CrlNarl nude mouse assessed as tumor growth inhibition at 50 mg/kg, ip once daily administered for 5 days followed by 2 days without dosing for 68 days relative to control; type: functional; settings: read-out: TGI
In short: (§3)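 Male nude mice (7−8 weeks, 18−22 g) received 4.5 × 10^6 AsPC-1 cells sc in the right flank, in HBSS mixed 1:1 with Matrigel. Mice were randomized once mean tumor reached ~100 mm3 (day 1). Dosing was ip once daily, 5 days on/2 days off, with 2% DMSO/PBS as vehicle. Tumors were measured twice weekly, V = ab²/2. %TGI = [1 − ((Tt − T0)/(Ct − C0))] × 100 from median volumes; Student's t test.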

[5] = molecular target: T1, Glutaminase liver isoform, mitochondrial (Homo sapiens) (UniProt Q9UI32); assay: Inhibition of human GLS2 in GLS1 deficient human Aspc-1 cells assessed as decrease in cellular glutamate production at 3.13 to 100 uM after 4 hrs by amplex red glutamic acid assay
T1 sequence (whole entry): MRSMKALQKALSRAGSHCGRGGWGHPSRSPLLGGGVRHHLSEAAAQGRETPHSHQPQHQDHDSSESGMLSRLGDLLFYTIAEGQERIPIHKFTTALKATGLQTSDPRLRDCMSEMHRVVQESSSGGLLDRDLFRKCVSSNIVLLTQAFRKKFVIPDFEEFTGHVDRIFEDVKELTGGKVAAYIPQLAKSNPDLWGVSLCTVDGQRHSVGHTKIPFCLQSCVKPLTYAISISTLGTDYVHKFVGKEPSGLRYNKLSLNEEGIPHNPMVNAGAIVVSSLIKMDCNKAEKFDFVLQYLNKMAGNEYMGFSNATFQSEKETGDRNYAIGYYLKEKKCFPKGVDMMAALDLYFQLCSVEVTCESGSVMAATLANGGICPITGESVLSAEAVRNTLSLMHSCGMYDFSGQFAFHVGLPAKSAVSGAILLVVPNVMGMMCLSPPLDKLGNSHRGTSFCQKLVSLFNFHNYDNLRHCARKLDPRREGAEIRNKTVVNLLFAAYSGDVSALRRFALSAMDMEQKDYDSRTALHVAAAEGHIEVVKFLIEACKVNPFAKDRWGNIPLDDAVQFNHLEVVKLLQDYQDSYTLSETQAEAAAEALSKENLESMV
In short: (§4)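 GLS-knockout AsPC-1 cells made with GLS-KO ZFN mRNA, single-cell cloned, and grown in glutamine-free RPMI 1640 with 10% FBS. Cells seeded at 30 000/well and grown 24 h at 37 °C. Treated 4 h with 1% DMSO vehicle or 3.13−100 μM inhibitor, washed with PBS, and lysed in NP-40 buffer (4 °C, 20 min). Lysate glutamate measured by Amplex Red. Three independent experiments in duplicate.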

[6] = Total clearance in Sprague-Dawley rat at 2 mg/kg, iv by HPLC-MS analysis; type: ADME, organism-based; settings: in vivo
In short: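 Male rats (330−380 g, 9−10 weeks old), jugular-vein cannulated 1 day before dosing, n = 3. Dosed iv in DMA/PEG400 (20%/80%, v/v) or po in 1% CMC/0.5% Tween-80. Plasma measured by LC-MS/MS; parameters from noncompartmental analysis.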

[7] = Terminal half life in Sprague-Dawley rat at 2 mg/kg, iv by HPLC-MS analysis; type: ADME, organism-based; settings: in vivo, read-out: beta t1/2 (converted); in short: as §1
[8] = molecular target: T1, Glutaminase liver isoform, mitochondrial (Homo sapiens); assay: Inhibition of human GLS2 in GLS1 deficient human Aspc-1 cells assessed as decrease in cellular glutamate production after 4 hrs by amplex red glutamic acid assay; in short: as §4
[9] = Total clearance in Sprague-Dawley rat at 0.1 mg/kg, iv by HPLC-MS analysis; type: ADME, organism-based; settings: in vivo; in short: as §1
[10] = AUC (0 to infinity) in Sprague-Dawley rat at 0.1 mg/kg, iv by HPLC-MS analysis; type: ADME, organism-based; set-up: dose 0.1 mg/kg, time infinity, route intravenous; settings: in vivo; in short: as §1
[11] = tested on: Mus musculus; assay: Toxicity in BALB/CAnN.Cg-Foxn1nu/CrlNarl mouse xenografted with human Aspc-1 cells assessed as loss in body weight at 25 mg/kg, ip once daily administered for 5 days followed by 2 days without dosing for 43 days relative to control; type: organism-based, BALB/C; settings: in vivo
[12] = tested on: ASPC1; assay: Antitumor activity against human Aspc-1 cells xenografted in Balb/cAnN.Cg-Foxn1nu/CrlNarl mouse assessed as tumor growth inhibition at 50 mg/kg, ip once daily administered for 5 days followed by 2 days without dosing for 43 days relative to control; type: functional; settings: read-out: TGI; in short: as §3
[13] = tested on: ASPC1; assay: Antitumor activity against human Aspc-1 cells xenografted in Balb/cAnN.Cg-Foxn1nu/CrlNarl mouse assessed as tumor growth inhibition at 25 mg/kg, ip once daily administered for 5 days followed by 2 days without dosing for 43 days relative to control; type: functional; settings: read-out: TGI; in short: as §3
[14] = Tmax in Sprague-Dawley rat at 1 mg/kg, po by HPLC-MS analysis; type: ADME, organism-based; settings: in vivo; in short: as §1
[15] = tested on: Mus musculus; assay: Toxicity in BALB/CAnN.Cg-Foxn1nu/CrlNarl mouse xenografted with human Aspc-1 cells assessed as loss in body weight at 50 mg/kg, ip once daily administered for 5 days followed by 2 days without dosing for 43 days relative to control; type: organism-based, BALB/C; settings: in vivo
[16] = Oral bioavailability in Sprague-Dawley rat at 1 mg/kg by HPLC-MS analysis; type: ADME, organism-based; settings: in vivo; in short: as §1
[17] = Volume of distribution at steady state in Sprague-Dawley rat at 0.1 mg/kg, iv by HPLC-MS analysis; type: ADME, organism-based; settings: in vivo, read-out: Vdss; in short: as §2
[18] = AUC (0 to infinity) in Sprague-Dawley rat at 1 mg/kg, po by HPLC-MS analysis; type: ADME, organism-based; set-up: dose 1 mg/kg, route oral, time infinity; settings: in vivo; in short: as §1

SMILES | AUC(0-inf) [1] | Vd [2] | Activity [3] | inhibition in vivo at 50 mg/kg [4] | inhibition [5] | clearance [6] | half-life [7] | inhibition [8] | clearance [9] | AUC(0-inf) [10] | Activity [11] | inhibition in vivo at 50 mg/kg [12] | inhibition in vivo at 25 mg/kg [13] | Tmax [14] | Activity [15] | bioavailability [16] | Vd [17] | AUC(0-inf) [18]
O=C1NC(=O)/C(=C/c2ccc(-c3ccc(-n4c(-c5cccs5)cc(/C=C5\SC(=O)NC5=O)c4-c4cccs4)cc3)cc2)S1 | 43600 ng·h/mL | 0.1 L/kg | Non-Toxic | 49% | Active | 0.9 mL/min/kg | 5 h | Dose-dependent effect |  |  |  |  |  |  |  |  |  | 
Cc1cc(/C=C2\SC(=O)NC2=O)c(C)n1-c1ccc(-c2ccc(/C=C3\SC(=O)NC3=O)cc2)cc1 |  |  |  |  |  |  |  |  | 0.4 mL/min/kg | 3410 ng·h/mL | > 10% | 64% | 60% | 4 h | > 10% | 1% | 0.4 L/kg | 222 ng·h/mL
